Reference: paper PMC3227417 (Cancer prevention research (Philadelphia, Pa.), 2009)
Like-named read-outs stand apart in the source and are kept apart here.

Columns and labels:
[1] = system: human HT-29 colon tumor xenograft; test: HT-29 colon tumor xenograft, treatment of established tumors; type: in vivo, mice; details: for median number of days to reach a tumor weight of 2,000 mg: control 42.8 days; for median number of days to reach a tumor weight of 3,000 mg: control 52.2 days
[2] = biological target: T1, purified ovine COX-2 (Ovis aries, UniProt P79208); test: COX-2 colorimetric enzyme assay with purified isozyme; type: biochemical
T1 sequence (P79208 17-603): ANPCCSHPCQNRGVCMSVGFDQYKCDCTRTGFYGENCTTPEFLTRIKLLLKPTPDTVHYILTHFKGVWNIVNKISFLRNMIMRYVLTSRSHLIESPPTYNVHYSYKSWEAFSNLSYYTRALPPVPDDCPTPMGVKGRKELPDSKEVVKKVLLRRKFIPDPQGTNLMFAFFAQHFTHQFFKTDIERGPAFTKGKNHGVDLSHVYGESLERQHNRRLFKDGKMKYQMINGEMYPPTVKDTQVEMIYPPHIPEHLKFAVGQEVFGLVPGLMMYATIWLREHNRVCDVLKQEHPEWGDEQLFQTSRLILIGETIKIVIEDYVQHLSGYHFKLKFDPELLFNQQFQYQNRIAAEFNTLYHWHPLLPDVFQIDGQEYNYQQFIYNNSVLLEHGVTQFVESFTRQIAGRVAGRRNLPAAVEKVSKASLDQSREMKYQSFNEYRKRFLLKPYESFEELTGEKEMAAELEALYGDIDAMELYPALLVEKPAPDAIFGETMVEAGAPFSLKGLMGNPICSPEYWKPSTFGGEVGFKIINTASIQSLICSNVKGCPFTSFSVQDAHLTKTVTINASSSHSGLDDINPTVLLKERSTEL

[3] = biological target: T2, purified ovine COX-1 (Ovis aries, UniProt P05979); test: COX-1 colorimetric enzyme assay with purified isozyme; type: biochemical
T2 sequence (P05979 25-600): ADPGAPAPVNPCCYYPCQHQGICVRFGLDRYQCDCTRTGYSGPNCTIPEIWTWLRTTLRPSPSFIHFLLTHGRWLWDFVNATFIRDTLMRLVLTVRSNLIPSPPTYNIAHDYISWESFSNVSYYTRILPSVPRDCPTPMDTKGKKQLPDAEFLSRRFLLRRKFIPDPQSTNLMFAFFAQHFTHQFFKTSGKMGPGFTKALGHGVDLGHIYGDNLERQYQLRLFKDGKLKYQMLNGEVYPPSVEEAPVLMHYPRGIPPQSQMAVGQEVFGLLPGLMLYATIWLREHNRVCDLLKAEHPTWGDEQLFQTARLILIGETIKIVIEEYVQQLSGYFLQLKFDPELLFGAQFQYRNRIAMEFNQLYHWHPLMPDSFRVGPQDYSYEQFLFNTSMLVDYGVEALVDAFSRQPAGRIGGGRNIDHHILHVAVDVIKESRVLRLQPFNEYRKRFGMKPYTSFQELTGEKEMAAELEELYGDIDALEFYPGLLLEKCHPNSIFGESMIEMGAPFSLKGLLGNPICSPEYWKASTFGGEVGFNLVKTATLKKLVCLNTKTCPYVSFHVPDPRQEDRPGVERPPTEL

[4] = system: HT-29 colon tumor cells; test: Growth assay; type: cell-based, human; details: for continuous treatment required to reach maximum potency of growth inhibition: HT-29 time course
Method in brief: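 HT-29 cells were grown in RPMI 1640 with 5% FBS at 37°C under 5% CO2, using only cultures with >95% viability. Cells were seeded at 5,000/well, left 16 h, then treated continuously for 72 h at 37°C. Viable cell number was read as ATP luminescence (CellTiterGlo). A time course experiment used the same read-out. Mean, SE shown.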

[5] = system: HT-29 colon tumor cells; test: TUNEL apoptosis assay; type: cell-based, human; details: 24 hours, vehicle 2.3%
Method in brief: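 HT-29 cells were seeded at 2 × 10^6 per 10 cm dish and grown 48 h. Medium was then replaced with test compound or vehicle for 24 h. Cells were fixed in 4% formalin on ice for 15 min. Strand breaks were labelled with BrdUrd, detected with anti-BrdUrd Alexa Fluor 488, and nuclei stained with propidium iodide. TUNEL-positive percentage was read by flow cytometry (≥10,000 events). Mean ± SE.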

[6] = system: HT-29 colon tumor cells; test: Proliferation assay; type: cell-based, human; details: read-out: IC50 to inhibit DNA synthesis (3H-thymidine incorporation); HT-29, 72 h of treatment
[7] = system: caspases 3 and 7 activity in HT-29 colon tumor cells; test: Caspase-Glo 3/7 apoptosis assay; type: cell-based, human; details: HT-29, 25 µmol/L
Method in brief: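 HT-29 cells were seeded at 10,000/well and grown 18–24 h before treatment. Treatment lasted 2–8 h: time course at 25 µmol/L, and dose-response at 5 h exposure. Caspase 3/7 activity was read as luminescence from substrate cleavage (Caspase-Glo 3/7).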

[8] = system: NCr-nu/nu mice; type: in vivo
[9] = Pharmacokinetic study, plasma levels after single gastric gavage; type: in vivo, mice; details: for plasma level: mice, ± SD
[10] = system: human HT-29 colon tumor xenograft; test: HT-29 colon tumor xenograft, treatment from day of tumor implantation; type: in vivo
[11] = read-out: COX-1 IC50, purified COX-1 isozyme, arachidonic acid, 25°C, 5 min
[12] = read-out: COX-2 IC50, purified COX-2 isozyme, arachidonic acid, 25°C, 5 min
[13] = 250 mg/kg twice daily gastric gavage, 55 days
[14] = purified COX-1 isozyme, arachidonic acid, 25°C, 5 min
[15] = purified COX-2 isozyme, arachidonic acid, 25°C, 5 min

CCc1c2c(nc3ccc(OC(=O)N4CCC(N5CCCCC5)CC4)cc13)-c1cc3c(c(=O)n1C2)COC(=O)[C@]3(O)CC.Cl [Camptosar, irinotecan HCl]
median number of days to reach a tumor weight of 2,000 mg [1]: 48.2 days
median number of days to reach a tumor weight of 3,000 mg [1]: 58.7 days

CS(=O)(=O)c1ccc(C2=C(c3ccccc3)C(=O)OC2)cc1 [Rofecoxib]
IC50 [2]: 2.7 µM

CSc1ccc(/C=C2/C(C)=C(CC(=O)O)c3cc(F)ccc32)cc1 [SS, sulindac sulfide]
IC50 [3]: 1.8 µM
continuous treatment required to reach maximum potency of growth inhibition [4]: ~ 2 days
percentage of apoptotic cells (TUNEL) ([5]; HT-29, 100 µmol/L): 7.1%
percentage of apoptotic cells (TUNEL) ([5]; HT-29, 200 µmol/L): 49.9%

CSc1ccc(/C=C2/C(C)=C(CC(=O)NCCN(C)C)c3cc(F)ccc32)cc1 [SSA]
IC50 [3, 11]: > 300 µM
IC50 [2, 12]: 164 µM
increase in potency compared with SS (growth inhibition) ([4]; HT-29 cell line): ~40 fold
continuous treatment required to reach maximum potency of growth inhibition [4]: ~ 2 days
IC50 [6]: 1.2 µM
optimum treatment time for caspase induction [7]: ~ 4 hours
percentage of apoptotic cells (TUNEL) ([5]; HT-29, 10 µmol/L): 3.6%
percentage of apoptotic cells (TUNEL) ([5]; HT-29, 25 µmol/L): 10.2%
percentage of apoptotic cells (TUNEL) ([5]; HT-29, 50 µmol/L): 91.8%
tolerated dosage ([8]; mouse, in vivo): up to 300 mg/kg
plasma half-life ([9]; mouse, in vivo, po, 200 mg/kg): 9.9 h
mean body weight loss averaged over the duration of treatment [10, 13]: 1.1%
mean body weight loss on any given day [10, 13]: ≤ 6%
mean tumor weight ([10]; day 55, 250 mg/kg twice daily, control 2,534 mg): 1,141 mg
median number of days to reach a tumor weight of 2,000 mg [1]: 40.8 days
median number of days to reach a tumor weight of 3,000 mg [1]: 53.2 days

CC1=C(CC(=O)O)c2cc(F)ccc2/C1=C\c1ccc(S(C)(=O)=O)cc1 [Sulindac sulfone, sulindac sulfone]
IC50 [3]: > 300 µM
COX-1 IC50 [3, 14]: lack both COX-1 and COX-2 inhibitory activity
IC50 [2]: > 300 µM
COX-2 IC50 [2, 15]: lack both COX-1 and COX-2 inhibitory activity

CC1=C(CC(=O)O)c2cc(F)ccc2/C1=C\c1ccc([S+](C)[O-])cc1 (stereo not drawn) [Sulindac sulfoxide, sulindac]
COX-1 IC50 [3, 14]: lack both COX-1 and COX-2 inhibitory activity
IC50 [3, 11]: > 300 µM
COX-2 IC50 [2, 15]: lack both COX-1 and COX-2 inhibitory activity
IC50 [2, 12]: > 300 µM
IC50 [6]: 222 µM
tolerated dosage ([8]; mice, once daily gastric gavage, 20 days of treatment): ≤ 50 mg/kg
plasma level ([9]; 1 h post gastric gavage of SSA (200 mg/kg)): 50 ± 40 nM
plasma level ([9]; 2 h post gastric gavage of SSA (200 mg/kg)): 60 ± 10 nM
plasma level ([9]; 4 h post gastric gavage of SSA (200 mg/kg)): 50 ± 10 nM
plasma level ([9]; 8 h post gastric gavage of SSA (200 mg/kg)): 50 ± 14 nM
plasma level ([9]; 16 h post gastric gavage of SSA (200 mg/kg)): BLD
plasma level ([9]; 24 h post gastric gavage of SSA (200 mg/kg)): BLD
